Published values gathered from unrelated publications.
Each line is one published result; the experiments were not run side by side.
Target: Bone morphogenetic protein receptor type-2 (BMPR2, Homo sapiens, UniProt Q13873)
One construct used (Q13873 27-1038): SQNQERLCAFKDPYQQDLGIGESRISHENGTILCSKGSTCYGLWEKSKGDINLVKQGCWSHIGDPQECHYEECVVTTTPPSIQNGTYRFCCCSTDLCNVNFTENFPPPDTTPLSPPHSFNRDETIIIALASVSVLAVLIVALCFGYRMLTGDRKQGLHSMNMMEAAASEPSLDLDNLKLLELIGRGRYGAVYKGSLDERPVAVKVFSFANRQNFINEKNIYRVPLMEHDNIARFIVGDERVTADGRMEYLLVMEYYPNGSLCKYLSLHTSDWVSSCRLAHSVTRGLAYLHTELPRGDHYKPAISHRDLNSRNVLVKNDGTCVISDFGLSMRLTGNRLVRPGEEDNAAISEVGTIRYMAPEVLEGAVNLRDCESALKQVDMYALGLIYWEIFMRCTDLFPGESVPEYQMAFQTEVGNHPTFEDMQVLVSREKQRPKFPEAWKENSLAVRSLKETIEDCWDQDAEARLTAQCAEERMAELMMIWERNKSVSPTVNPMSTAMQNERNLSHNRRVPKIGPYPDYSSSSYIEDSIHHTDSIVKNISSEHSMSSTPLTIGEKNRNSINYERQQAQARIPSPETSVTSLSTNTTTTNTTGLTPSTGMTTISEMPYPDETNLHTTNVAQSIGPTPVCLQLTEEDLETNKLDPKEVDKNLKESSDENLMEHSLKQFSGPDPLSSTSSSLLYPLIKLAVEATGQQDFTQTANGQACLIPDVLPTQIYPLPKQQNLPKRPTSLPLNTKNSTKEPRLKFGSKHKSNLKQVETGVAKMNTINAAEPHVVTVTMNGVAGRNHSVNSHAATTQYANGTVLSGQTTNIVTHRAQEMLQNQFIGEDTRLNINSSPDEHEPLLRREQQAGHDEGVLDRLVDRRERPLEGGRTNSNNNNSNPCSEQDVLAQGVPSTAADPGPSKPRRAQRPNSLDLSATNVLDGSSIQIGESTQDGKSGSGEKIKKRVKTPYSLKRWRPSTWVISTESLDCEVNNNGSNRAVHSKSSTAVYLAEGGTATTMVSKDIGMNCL

| Compound | effect on | mode | technique | tested at | measurement | result |
| --- | --- | --- | --- | --- | --- | --- |
| COc1ccc2oc(-c3ccc4nc(N)oc4c3)c/c(=N\c3ccccc3NC(=O)CCN)c2c1 | binding | – | – | 1 µM | remaining binding | 104% |
| CC#CC(=O)N1CCC[C@H]1c1nc(-c2ccc(C(=O)Nc3ccccn3)cc2)c2c(N)nccn12 | enzyme activity | inhibitor | – | 1 µM | inhibition | 0% |
| Cc1ccc(NC(=O)c2ccnc(C(F)(F)F)c2)cc1-c1cc(OCCO)nc(N2CCOCC2)c1 | binding | – | – | 1 µM | remaining binding | 100% |
| CCCCC(=O)Nc1ccc(-c2ccc3ncn(CCC)c(=O)c3c2)cn1 | binding | – | competition with immobilised ligand | 0.5 µM | remaining binding | 100% |
| C1=C/COCc2cc(ccc2OCCN2CCCC2)Nc2nccc(n2)-c2cccc(c2)COC/1 | binding | – | – | 0.1 µM | remaining binding | 80% |
| N#Cc1ccc(NC(=O)Nc2ccccc2)cc1 | cell-free assay | – | competition with immobilised ligand | 25 µM | remaining binding | 95% |
| C[C@H]1CC[C@H](n2c3cnccc3c3cnc(Nc4ccc5c(n4)CCN(C(=O)CO)C5)nc32)CC1 | binding | – | – | 1 µM | remaining binding | 100% |
| C=CC(=O)N1CCC[C@@H](n2nc(-c3ccc(Oc4ccccc4)cc3)c3c(N)ncnc32)C1 | enzyme activity | inhibitor | – | 1 µM | inhibition | 19% |
